ChEMBL document CHEMBL2434966, “Novel N-4-piperazinyl-ciprofloxacin-chalcone hybrids: synthesis, physicochemical properties, anticancer and topoisomerase I and II inhibitory activity” (Eur J Med Chem, 2013)
Converted amounts (≈) assume the structure as drawn. The source made the active and inactive calls. No cut-off for these calls is given here.

Legend:
[1] = target: T1, DNA topoisomerase 1 (Homo sapiens) (UniProt P11387); assay: Inhibition of human recombinant topoisomerase 1-mediated relaxation of supercoiled pBR322 DNA at 100 uM after 30 mins by agarose gel electrophoresis relative to control
T1 sequence (whole entry): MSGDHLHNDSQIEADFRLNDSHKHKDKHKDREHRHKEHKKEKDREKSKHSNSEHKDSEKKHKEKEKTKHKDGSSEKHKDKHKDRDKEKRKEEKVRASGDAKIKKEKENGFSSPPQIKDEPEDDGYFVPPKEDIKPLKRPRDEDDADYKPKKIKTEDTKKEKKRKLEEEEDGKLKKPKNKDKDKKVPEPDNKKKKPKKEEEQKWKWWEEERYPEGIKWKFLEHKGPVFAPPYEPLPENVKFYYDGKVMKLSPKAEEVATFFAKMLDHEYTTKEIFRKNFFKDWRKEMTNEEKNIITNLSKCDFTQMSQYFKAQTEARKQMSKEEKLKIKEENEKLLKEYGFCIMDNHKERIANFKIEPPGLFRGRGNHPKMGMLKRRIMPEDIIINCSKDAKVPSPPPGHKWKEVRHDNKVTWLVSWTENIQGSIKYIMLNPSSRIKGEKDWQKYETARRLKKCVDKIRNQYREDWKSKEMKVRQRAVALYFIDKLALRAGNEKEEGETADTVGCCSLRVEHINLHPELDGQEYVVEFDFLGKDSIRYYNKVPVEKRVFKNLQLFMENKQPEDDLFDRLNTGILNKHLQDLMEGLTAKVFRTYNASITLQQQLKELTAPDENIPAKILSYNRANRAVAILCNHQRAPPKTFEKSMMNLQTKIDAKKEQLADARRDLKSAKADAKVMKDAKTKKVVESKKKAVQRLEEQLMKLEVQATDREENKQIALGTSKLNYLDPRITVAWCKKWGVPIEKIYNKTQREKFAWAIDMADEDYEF
In short: (§1)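 Recombinant human topo I (0.4 units) with 100 ng supercoiled pBR322, 37 °C for 30 min in Tris-HCl pH 7.9, 150 mM NaCl, 0.1% BSA, 1 mM spermidine, 5% glycerol. Compounds came from 20 mM DMSO stocks, with matched DMSO in the enzyme-only control. Stopped with sarcosyl; 1% agarose/TAE gel, ethidium stain, UV densitometry. Camptothecin was the positive control.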

[2] = Aqueous solubility of the compound at pH 7.8 by UV spectroscopic analysis; assay type: physicochemical; settings: aqueous solution
In short: (§2)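 Excess solid (10 mg) shaken in buffer at pH 6.9 or 7.8, 37 °C. The filtrate was diluted into the linear calibration range and dissolved drug measured by UV absorbance at λmax 272 nm. Values are the average of at least three agreeing independent measurements.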

[3] = Octanol-phosphate buffer partition coefficient, log P of the compound after 5 hrs by shake-flask method; assay type: physicochemical
In short: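 Shake-flask method: 100 µL of 0.2 mg/mL stock diluted into 1.9 mL phosphate buffer pH 7.4 plus 2 mL mutually saturated n-octanol, protected from light. Vortexed 3 min, shaken 5 h at 25 °C. Both phases assayed by UV at 272 nm; log P = log([octanol]/[aqueous]), run in triplicate.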

[4] = target: DNA topoisomerase 2-alpha (Homo sapiens) (UniProt P11388); assay: Inhibition of human topoisomerase 2alpha-mediated relaxation of supercoiled pBR322 DNA at 100 uM after 30 mins by agarose gel electrophoresis relative to control
In short: (§3)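 Human topo IIα (1 unit) with 200 ng supercoiled pBR322 in Tris-HCl pH 7.9, 50 mM NaCl, 5 mM MgCl2, 1 mM EDTA, 1 mM ATP, BSA, 30 min at 30 °C. DMSO was matched in the enzyme-only control. Stopped with EDTA; 1% agarose/TAE gel, ethidium stain, supercoiled band quantified by UV imaging. Etoposide was the positive control.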

[5] = target: T1, DNA topoisomerase 1 (Homo sapiens); assay: Inhibition of human recombinant topoisomerase 1-mediated relaxation of supercoiled pBR322 DNA at 20 uM after 30 mins by agarose gel electrophoresis relative to control; in short: as §1
[6] = Aqueous solubility of the compound at pH 6.9 by UV spectroscopic analysis; assay type: physicochemical; settings: aqueous solution; in short: as §2
[7] = tested on: NCI-H522; assay: Growth inhibition of human NCI-H522 cells at 10^-5 M after 48 hrs by sulforhodamine B assay; assay type: functional, cell-based
In short: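 NCI 60-cell-line primary one-dose screen. Cells were exposed to a single 10^-5 M concentration for 48 h. The end point was sulforhodamine B protein staining, read spectrophotometrically. Results are reported as percent growth of treated cells relative to untreated control cells.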

[8] = tested on: HCT-116; assay: Growth inhibition of human HCT116 cells at 10^-5 M after 48 hrs by sulforhodamine B assay; assay type: functional, cell-based
In short: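 NCI 60-cell-line primary screen. Single concentration of 10^-5 M, 48 h incubation. End point by sulforhodamine B protein staining read spectrophotometrically. Reported as percent growth of treated cells relative to untreated control cells.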

[9] = target: DNA topoisomerase 2-alpha (Homo sapiens) (UniProt P11388); assay: Inhibition of human topoisomerase 2alpha-mediated relaxation of supercoiled pBR322 DNA at 20 uM after 30 mins by agarose gel electrophoresis relative to control; in short: as §3
[10] = target: T1, DNA topoisomerase 1 (Homo sapiens); assay: Inhibition of human topoisomerase 1-mediated unwinding of pHOT1 plasmid DNA up to 1000 uM after 30 mins by agarose gel electrophoresis
In short: (§4)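 pHOT1 plasmid (100 ng) was first relaxed with excess human topo I (3 units) for 30 min at 37 °C in Tris-HCl pH 7.9. Variable compound amounts were then added for a further 30 min at 37 °C. Stopped with EDTA; 1% agarose/TAE gel at 15 V for 15 h, ethidium stain, supercoiled DNA quantified. m-AMSA was the positive control.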

[11] = target: T1, DNA topoisomerase 1 (Homo sapiens); assay: Inhibition of human topoisomerase 1-mediated unwinding of pHOT1 plasmid DNA after 30 mins by agarose gel electrophoresis; in short: as §4

DNA topoisomerase 2-alpha (Homo sapiens), sequence (P11388 whole entry): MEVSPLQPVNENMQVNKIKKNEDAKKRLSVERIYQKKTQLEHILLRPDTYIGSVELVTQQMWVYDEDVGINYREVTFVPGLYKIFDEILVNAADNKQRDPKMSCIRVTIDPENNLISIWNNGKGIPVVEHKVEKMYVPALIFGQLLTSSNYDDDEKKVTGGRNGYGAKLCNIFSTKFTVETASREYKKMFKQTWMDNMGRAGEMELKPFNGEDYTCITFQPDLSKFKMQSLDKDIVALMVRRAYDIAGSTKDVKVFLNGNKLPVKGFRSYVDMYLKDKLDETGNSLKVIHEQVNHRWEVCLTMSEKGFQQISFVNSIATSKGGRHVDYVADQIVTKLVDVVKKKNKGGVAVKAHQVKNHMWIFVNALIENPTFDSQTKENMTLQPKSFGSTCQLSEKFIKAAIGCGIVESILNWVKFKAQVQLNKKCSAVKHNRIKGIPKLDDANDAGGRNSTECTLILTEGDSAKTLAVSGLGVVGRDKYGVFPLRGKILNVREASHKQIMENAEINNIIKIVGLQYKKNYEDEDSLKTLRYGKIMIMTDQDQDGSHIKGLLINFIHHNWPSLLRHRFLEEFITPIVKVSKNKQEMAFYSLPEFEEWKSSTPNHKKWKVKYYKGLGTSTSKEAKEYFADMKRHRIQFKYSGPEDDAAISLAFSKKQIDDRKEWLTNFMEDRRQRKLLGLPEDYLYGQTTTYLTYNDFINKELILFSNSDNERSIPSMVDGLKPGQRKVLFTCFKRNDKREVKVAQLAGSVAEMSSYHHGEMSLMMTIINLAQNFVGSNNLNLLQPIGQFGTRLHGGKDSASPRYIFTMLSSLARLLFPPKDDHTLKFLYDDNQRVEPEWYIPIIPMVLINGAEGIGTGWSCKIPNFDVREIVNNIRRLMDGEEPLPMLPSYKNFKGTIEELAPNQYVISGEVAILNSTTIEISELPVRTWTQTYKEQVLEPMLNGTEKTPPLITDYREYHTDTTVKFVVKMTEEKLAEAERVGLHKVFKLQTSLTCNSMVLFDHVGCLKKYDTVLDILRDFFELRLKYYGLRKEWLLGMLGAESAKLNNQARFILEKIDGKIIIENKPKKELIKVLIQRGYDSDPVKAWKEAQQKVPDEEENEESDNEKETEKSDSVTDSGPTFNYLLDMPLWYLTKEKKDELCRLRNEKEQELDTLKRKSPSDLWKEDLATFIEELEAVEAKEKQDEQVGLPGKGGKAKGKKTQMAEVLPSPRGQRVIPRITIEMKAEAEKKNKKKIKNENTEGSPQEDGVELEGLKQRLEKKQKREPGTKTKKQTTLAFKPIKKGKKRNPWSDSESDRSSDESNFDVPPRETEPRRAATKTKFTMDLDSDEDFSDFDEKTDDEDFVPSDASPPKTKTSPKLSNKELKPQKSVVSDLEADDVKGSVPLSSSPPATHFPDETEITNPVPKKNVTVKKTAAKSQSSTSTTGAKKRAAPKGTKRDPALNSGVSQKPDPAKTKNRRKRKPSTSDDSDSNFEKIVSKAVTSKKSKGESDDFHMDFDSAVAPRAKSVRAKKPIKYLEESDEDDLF

inhibition [1] [%] | solubility [2] [µg/mL] | logP at 5 h [3] | inhibition [4] [%] | inhibition [5] [%] | solubility [6] [µg/mL] | inhibition [9] [%] | inhibition [10] | inhibition [11] | SMILES | growth inhibition (GI) [7] | growth inhibition (GI) [8]
67.5 | 2.23 (≈ 3.54 µM) | 0.47 | 27.7 | 0.4 | 2.77 (≈ 4.4 µM) | – | – | – | O=C(CN1CCN(c2cc3c(cc2F)c(=O)c(C(=O)O)cn3C2CC2)CC1)Nc1ccc(C(=O)/C=C/c2ccc(Cl)cc2)cc1 | Active | Active
70.8 | 2.12 (≈ 3.37 µM) | 1.29 | 66.7 | 4.2 | 2.45 (≈ 3.89 µM) | 21.3 | – | – | O=C(CN1CCN(c2cc3c(cc2F)c(=O)c(C(=O)O)cn3C2CC2)CC1)Nc1ccc(C(=O)/C=C/c2ccccc2Cl)cc1 | – | –
90.5 | 27.4 (≈ 42.9 µM) | -0.0812 | 82.8 | 11.1 | 30.7 (≈ 47.9 µM) | 8.8 | – | – | O=C(CN1CCN(c2cc3c(cc2F)c(=O)c(C(=O)O)cn3C2CC2)CC1)Nc1ccc(C(=O)/C=C/c2cccc([N+](=O)[O-])c2)cc1 | – | –
68.8 | 29.7 (≈ 47.3 µM) | 0.302 | 52.9 | 3.1 | 34.4 (≈ 54.7 µM) | 24.6 | – | – | O=C(CN1CCN(c2cc3c(cc2F)c(=O)c(C(=O)O)cn3C2CC2)CC1)Nc1ccc(C(=O)/C=C/c2cccc(Cl)c2)cc1 | – | –

The remaining lines, values behind:

SMILES | inhibition [1] [%] | solubility [2] [µg/mL] | logP at 5 h [3] | inhibition [4] [%] | inhibition [5] [%] | solubility [6] [µg/mL] | inhibition [9] [%] | inhibition [10] | inhibition [11] | growth inhibition (GI) [7] | growth inhibition (GI) [8]
COc1ccc(/C=C/C(=O)c2ccc(NC(=O)CN3CCN(c4cc5c(cc4F)c(=O)c(C(=O)O)cn5C4CC4)CC3)cc2)cc1OC | 73.2 | 0.68 (≈ 1.04 µM) | 1.46 | 9 | 2.5 | 0.75 (≈ 1.15 µM) | – | – | – | – | –
Cc1ccc(/C=C/C(=O)c2ccc(NC(=O)CN3CCN(c4cc5c(cc4F)c(=O)c(C(=O)O)cn5C4CC4)CC3)cc2)c(C)c1 | 85.1 | 2.07 (≈ 3.32 µM) | 1.47 | 78.9 | 11 | 2.12 (≈ 3.4 µM) | 29.4 | – | – | – | –
O=C(CN1CCN(c2cc3c(cc2F)c(=O)c(C(=O)O)cn3C2CC2)CC1)Nc1ccc(C(=O)/C=C/c2ccc3c(c2)OCO3)cc1 | 91.3 | 2.24 (≈ 3.51 µM) | 0.562 | 85.7 | 25.9 | 2.66 (≈ 4.17 µM) | 43.8 | inactive | – | – | –
COc1ccc(/C=C/C(=O)c2ccc(NC(=O)CN3CCN(c4cc5c(cc4F)c(=O)c(C(=O)O)cn5C4CC4)CC3)cc2)cc1 | 67.6 | 2.42 (≈ 3.87 µM) | 0.684 | 84.3 | 25.3 | 2.98 (≈ 4.77 µM) | 49.6 | inactive | – | Active | Active
COc1cc(NS(C)(=O)=O)ccc1Nc1c2ccccc2nc2ccccc12 | – | – | – | – | – | – | – | – | Dose-dependent effect | – | –
